Active and inactive are the calls of the source.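 The calls were made as follows, unless noted: active = viability at or below 30% in both replicate assays; inconclusive = viability at or below 30% in just one of the two assays; inactive = the rest.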
Legend:
[1] = reducers of endogenous Her2 protein level, primary screen, SKBR3 breast tumor cells, AlphaScreen, ATP viability (AID 461;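 active = Her2 level under about 52% in both replicate screens, with viability over 70% of control, limit read from the data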;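 as to Her2 level: lower value means less Her2 protein in the cells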;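 as to viability: percent of carrier control wells set as 100% viability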); settings: 18-24 h, measured here: SKBR3 viability, ATP luminescence, at 10 µM
[2] = molecular target: Receptor tyrosine-protein kinase erbB-2 (Homo sapiens) (UniProt P04626); experiment: as above; settings: 18-24 h, at 10 µM, stronger effect = lower value
Receptor tyrosine-protein kinase erbB-2 (Homo sapiens), sequence (P04626 whole entry, looked up): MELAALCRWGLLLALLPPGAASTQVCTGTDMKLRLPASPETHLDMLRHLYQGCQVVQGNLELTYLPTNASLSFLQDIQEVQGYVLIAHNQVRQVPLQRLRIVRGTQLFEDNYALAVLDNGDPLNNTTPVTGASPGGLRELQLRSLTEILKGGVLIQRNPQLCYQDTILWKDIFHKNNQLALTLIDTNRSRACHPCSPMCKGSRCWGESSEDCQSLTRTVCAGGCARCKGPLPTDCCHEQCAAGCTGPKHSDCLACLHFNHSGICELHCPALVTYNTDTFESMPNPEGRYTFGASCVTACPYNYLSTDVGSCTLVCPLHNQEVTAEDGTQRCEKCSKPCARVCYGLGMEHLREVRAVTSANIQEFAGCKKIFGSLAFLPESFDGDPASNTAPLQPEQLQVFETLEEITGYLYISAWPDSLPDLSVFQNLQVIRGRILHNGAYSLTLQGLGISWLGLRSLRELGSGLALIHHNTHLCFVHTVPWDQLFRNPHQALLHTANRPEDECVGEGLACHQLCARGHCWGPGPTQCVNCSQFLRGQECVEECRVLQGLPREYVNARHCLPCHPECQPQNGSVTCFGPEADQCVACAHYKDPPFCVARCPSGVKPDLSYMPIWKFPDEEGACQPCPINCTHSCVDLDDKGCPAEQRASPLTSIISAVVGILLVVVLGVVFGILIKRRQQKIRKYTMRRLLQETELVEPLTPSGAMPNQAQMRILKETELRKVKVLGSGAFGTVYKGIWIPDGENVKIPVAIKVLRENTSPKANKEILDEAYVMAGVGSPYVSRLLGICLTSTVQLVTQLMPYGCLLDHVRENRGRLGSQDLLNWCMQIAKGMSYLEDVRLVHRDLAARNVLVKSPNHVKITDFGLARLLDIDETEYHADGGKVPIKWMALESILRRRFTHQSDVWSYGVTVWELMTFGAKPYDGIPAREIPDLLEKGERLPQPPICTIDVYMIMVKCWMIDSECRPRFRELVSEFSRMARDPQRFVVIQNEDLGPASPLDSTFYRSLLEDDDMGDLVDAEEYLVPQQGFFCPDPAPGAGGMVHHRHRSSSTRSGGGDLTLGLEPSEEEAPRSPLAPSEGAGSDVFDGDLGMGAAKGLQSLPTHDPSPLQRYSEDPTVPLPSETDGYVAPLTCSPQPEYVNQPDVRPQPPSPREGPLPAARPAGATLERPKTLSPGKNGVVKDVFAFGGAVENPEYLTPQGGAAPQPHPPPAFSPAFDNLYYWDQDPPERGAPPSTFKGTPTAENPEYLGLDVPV

[3] = SK-BR-3 cell growth inhibitors, pilot screen, 24 h, human (AID 572;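 active = viability at or below 10% of carrier control in both of two separate runs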;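 also: compound exposure lasted between 18 and 24 h rather than exactly 24 h; 100% = carrier-treated control wells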); settings: SK-BR-3 viability, CellTiter-Glo luminescence, at 10 µM, stronger effect = lower value
[4] = HUVEC growth inhibition – cell-based, human, primary screen (AID 575); settings: HUVEC proliferation, CellTiter-Glo luminescence, 72 h; at 10 µM; stronger effect = lower value;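 also: 100% = median of untreated cell wells with 0.1% DMSO on each plate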
Outline: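 System – primary HUVEC, no more than 12 passages · Medium – Low-serum (2% FBS) EBM, supplemented · Times – 72 h exposure, 37 °C, 5% CO2, 30 min RT equilibration · Measured by – luminescent ATP assay · Read-out – % viability relative to median vehicle-well signal on each plate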

[5] = growth inhibitors of H69AR lung tumor, primary screen, human, duplicate replicates (AID 580;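 active = viability at or under a set limit in both replicates, limit being median viability minus 3 SD, cut at about 48% in these data, passing the limit was not always enough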;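 also: 100% = mean luminescence of untreated wells and 0% = no signal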); settings: H69AR lung tumor cells viability, ATP luminescence, 72 h; at 10 µM; stronger effect = lower value
[6] = reversal of MRP1-mediated doxorubicin resistance, pilot screen, H69AR cells, doxorubicin co-treatment (AID 601;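 active = viability loss from added drug above about 55%, and viability with drug at most 40%, in both replicates, limit read from the data, passing the limit was not always enough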); settings: CellTiter-Glo, 72 h, at 10 µM; for differential viability (reversal): stronger effect = higher value
[7] = 384-well plate pilot, post-Golgi transport modulator project, inhibition of yeast transport mutant growth (AID 636; in the data active = inhibition above about 31%); settings: absorbance 615 nm, about 18 h, stronger effect = higher value
[8] = growth suppression of yeast trafficking mutant, preliminary HTS, modulators of trafficking downstream of Golgi apparatus project, 1536-format plate, OD 615 nm (AID 637; in the data active = inhibition above about 30%); settings: yeast transport mutant growth, absorbance 615 nm, 18 h; stronger effect = higher value
[9] = H69AR cells + 2 uM doxorubicin, measured here: viability with 2 uM doxorubicin, stronger effect = lower value
[10] = H69AR cells, compound alone cytotoxicity

| Structure (SMILES) | viability [1] [%] | Her2 level [2] | viability [3] | viability [4] | viability [5] | differential viability (reversal) ([6]; H69AR cells + 2 uM doxorubicin) | viability [6, 9] [%] | viability [6, 10] [%] | inhibition [7] | inhibition [8] |
| --- | --- | --- | --- | --- | --- | --- | --- | --- | --- | --- |
| CC(C(=O)OCn1nnc2ccccc2c1=O)N1C(=O)c2ccccc2C1=O (stereo not given) | 110 | 100% (inactive) | 110% (inactive) | 93.9% (inactive) | 86.6% (inactive) | -21% (inactive) | 108 | 86.6 | -1.45% (inactive) | 30.2% (active) |
| Cc1cc(Cl)ccc1OCCCC(=O)N1CCOCC1 | 90 | 92.5% (inactive) | 90% (inactive) | 99.5% (inactive) | 87.7% (inactive) | 0.08% (inactive) | 87.6 | 87.7 | -5.39% (inactive) | 11.2% (inactive) |
| COc1ccc(S(=O)(=O)C(C#N)c2nc3ccccc3nc2N2CCCC(C)C2)cc1 (stereo not given) | 112 | 102% (inactive) | 112% (inactive) | 51.2% (inactive) | 75.5% (inactive) | -10.6% (inactive) | 86 | 75.5 | -2.21% (inactive) | 6.67% (inactive) |
| O=C1CN(C(=O)CN2CCCC2)C(c2ccccc2)c2cc(Br)ccc2N1 (stereo not given) | 94 | 91% (inactive) | 94% (inactive) | 75.8% (inactive) | 102% (inactive) | 4.63% (inactive) | 97.2 | 102 | -4.67% (inactive) | 1.61% (inactive) |
| O=C(c1cccnc1)N1CCc2ccccc21 | 74 | 77.5% (inactive) | 74% (inactive) | 88.1% (inactive) | 95% (inactive) | -16.3% (inactive) | 111 | 95 | -5.68% (inactive) | -0.16% (inactive) |
| COc1ccccc1N1C(=O)c2ccccc2NC1c1ccncc1 (stereo not given) | 104 | 100% (inactive) | 104% (inactive) | 101% (inactive) | 104% (inactive) | 9.81% (inactive) | 94 | 104 | -1.51% (inactive) | -7.14% (inactive) |
| CC(C)(C)OC(=O)N1CCC(C(=O)N2CCCCCC2)CC1 | 94 | 87.5% (inactive) | 94% (inactive) | 102% (inactive) | 107% (inactive) | 21.3% (inactive) | 86.2 | 107 | -1.71% (inactive) | -6.36% (inactive) |
| CCOC(=O)C1CCCN(C(=O)c2ccc3c(=O)n(CCOC)c(=S)[nH]c3c2)C1 (stereo not given) | 94 | 83% (inactive) | 94% (inactive) | 80.6% (inactive) | 88.6% (inactive) | 11.5% (inactive) | 77.1 | 88.6 | -4.8% (inactive) | -0.33% (inactive) |
| CCn1cc(C2=NCC(C)O2)c2ccccc21 (stereo not given) | 96.5 | 83% (inactive) | 96.5% (inactive) | 74.8% (inactive) | 93.5% (inactive) | 3.18% (inactive) | 90.3 | 93.5 | -5.54% (inactive) | -0.32% (inactive) |
| COc1cc(-c2nc(S(=O)(=O)c3ccccc3)c(N3CCOCC3)o2)cc(OC)c1OC | 82.5 | 86.5% (inactive) | 82.5% (inactive) | 97.7% (inactive) | 87.1% (inactive) | 14.8% (inactive) | 72.2 | 87.1 | -3.16% (inactive) | 12% (inactive) |
| CC(C)CSc1nc2ccccc2n1CC(N)=O | 89.5 | 96% (inactive) | 89.5% (inactive) | 87.6% (inactive) | 93.4% (inactive) | 0.185% (inactive) | 93.2 | 93.4 | -0.38% (inactive) | 0.67% (inactive) |
| COc1cccc(NS(=O)(=O)c2cc(C)sc2C)c1 | 93.5 | 94% (inactive) | 93.5% (inactive) | 97.5% (inactive) | 94.3% (inactive) | 2.18% (inactive) | 92.1 | 94.3 | -2.89% (inactive) | -6.67% (inactive) |
| O=C(Nc1ccc(N2CCCCC2)cc1)c1ccc(F)cc1 | 84 | 106% (inactive) | 84% (inactive) | 80% (inactive) | 83.1% (inactive) | 4.35% (inactive) | 78.8 | 83.1 | 1.79% (inactive) | -0.5% (inactive) |
| O=C(NCc1cccnc1)c1cn(CCc2ccccc2)nn1 | 99.5 | 93% (inactive) | 99.5% (inactive) | 130% (inactive) | 109% (inactive) | 20.4% (inactive) | 89 | 109 | -5.27% (inactive) | 4.33% (inactive) |
| c1cn(CC2(Cn3ccnc3)COC2)cn1 | 103 | 70.5% (inactive) | 103% (inactive) | 83% (inactive) | 99.7% (inactive) | 12% (inactive) | 87.8 | 99.7 | -3.77% (inactive) | -0.79% (inactive) |
| CCOc1cc(-c2nc(-c3ccc(C)nc3OCC)no2)cc(OCC)c1OCC | 91.5 | 108% (inactive) | 91.5% (inactive) | 82.2% (inactive) | 94.8% (inactive) | -3.25% (inactive) | 98 | 94.8 | 2% (inactive) | 3.44% (inactive) |
| COC(=O)C1=C(C)n2nnnc2NC1c1ccc(Cl)cc1 (stereo not given) | 92 | 107% (inactive) | 92% (inactive) | 90.4% (inactive) | 95.3% (inactive) | 8.47% (inactive) | 86.8 | 95.3 | -0.39% (inactive) | 1.83% (inactive) |
| CCN(CC)c1nc2nonc2nc1N(CC)CC | 101 | 92% (inactive) | 101% (inactive) | 110% (inactive) | 104% (inactive) | 4.4% (inactive) | 99.2 | 104 | -6.53% (inactive) | 3.17% (inactive) |
| Cc1nc2nc(Cc3ccccc3)[nH]n2c(=O)c1Cc1ccccc1 | 117 | 104% (inactive) | 117% (inactive) | 96.6% (inactive) | 96.2% (inactive) | 8.81% (inactive) | 87.4 | 96.2 | -0.53% (inactive) | 1.64% (inactive) |
| Cc1ccc(CSC2=NCCN2C(=O)c2ccco2)cc1 | 95.5 | 98% (inactive) | 95.5% (inactive) | 92.8% (inactive) | 84.3% (inactive) | 2.8% (inactive) | 81.5 | 84.3 | -3.85% (inactive) | 3.83% (inactive) |
| CCOC(=O)c1cnn(-c2cc(C)c3cc(C)cc(C)c3n2)c1N | 88.5 | 104% (inactive) | 88.5% (inactive) | 95.5% (inactive) | 82.5% (inactive) | -2.12% (inactive) | 84.6 | 82.5 | 1.82% (inactive) | -8.89% (inactive) |
| COCCNc1nc(C(C)(C)C)nc2c1nnn2Cc1ccccc1Cl | 87 | 86.5% (inactive) | 87% (inactive) | 119% (inactive) | 96.1% (inactive) | 1.67% (inactive) | 94.4 | 96.1 | -0.66% (inactive) | -3.33% (inactive) |
| CN(C)c1cccc2c(S(=O)(=O)Nc3ccccn3)cccc12 | 96.5 | 95.5% (inactive) | 96.5% (inactive) | 109% (inactive) | 101% (inactive) | 2.54% (inactive) | 98.7 | 101 | -6.8% (inactive) | 1.43% (inactive) |
| Nc1nc(N2C(=O)C3CC=CCC3C2=O)nn1-c1ccccc1 (stereo not given) | 101 | 130% (inactive) | 101% (inactive) | 105% (inactive) | 98.7% (inactive) | 2.73% (inactive) | 96 | 98.7 | 1.3% (inactive) | -12.2% (inactive) |
| O=c1c(-c2ccc(Br)cc2)coc2c(CN3CCOCC3)c(O)ccc12 | 85.5 | 80.5% (inactive) | 85.5% (inactive) | 101% (inactive) | 92.2% (inactive) | -4.24% (inactive) | 96.5 | 92.2 | -3.33% (inactive) | -2.22% (inactive) |
| CCOCCCNC(=O)CC1Oc2ccc(C)cc2NC1=O (stereo not given) | 109 | 100% (inactive) | 109% (inactive) | 86.8% (inactive) | 94.7% (inactive) | -3.06% (inactive) | 97.7 | 94.7 | -1.6% (inactive) | 5.08% (inactive) |
| COCCn1c(SCC(=O)Nc2sc(C)c(C)c2C#N)nnc1C(C)C | 98 | 92.5% (inactive) | 98% (inactive) | 96% (inactive) | 89.6% (inactive) | -3.22% (inactive) | 92.8 | 89.6 | -0.13% (inactive) | -4.35% (inactive) |
| CC(=O)N1C(=O)N(C)C2C1N(C(C)=O)C(=O)N2C (stereo not given) | 125 | 104% (inactive) | 125% (inactive) | 92.4% (inactive) | 93.5% (inactive) | -1.64% (inactive) | 95.1 | 93.5 | -1.18% (inactive) | -6.45% (inactive) |
| CC(=O)Nc1ccc(S(=O)(=O)N2CCC(NC(C)=O)(c3cccc(F)c3)CC2)cc1 | 89 | 79% (inactive) | 89% (inactive) | 100% (inactive) | 104% (inactive) | 13% (inactive) | 90.5 | 104 | -6.89% (inactive) | 0.82% (inactive) |

From PubChem BioAssay
